Test results as given in ChEMBL document CHEMBL2417529, “An expedient, ionic liquid mediated multi-component synthesis of novel piperidone grafted cholinesterase enzymes inhibitors and their molecular modeling study” (Eur J Med Chem, 2013).

Key:
[1] = Selectivity ratio of IC50 for electric eel AChE to IC50 for horse serum BChE
Method in brief: (§1)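 Ratio of IC50s from Ellman microplate assays in 0.1 M sodium phosphate pH 8 with 1% final DMSO. AChE (Electrophorus electricus) used acetylthiocholine iodide; BChE (equine serum) used S-butyrylthiocholine chloride, each 14 mM stock. Enzyme and sample preincubated 15 min at 25 °C, then DTNB and substrate added. A412 read at 30 min in triplicate; IC50 from five concentrations.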

[2] = Selectivity ratio of IC50 for horse serum BChE to IC50 for electric eel AChE; method in brief: as §1
[3] = molecular target: Cholinesterase (Equus caballus, UniProt P81908); assay: Inhibition of horse serum BChE using S-butyrylthiocholine chloride as substrate preincubated for 15 mins followed by substrate addition measured after 30 mins by Ellman's microplate assay
Sequence of Cholinesterase (P81908 whole entry): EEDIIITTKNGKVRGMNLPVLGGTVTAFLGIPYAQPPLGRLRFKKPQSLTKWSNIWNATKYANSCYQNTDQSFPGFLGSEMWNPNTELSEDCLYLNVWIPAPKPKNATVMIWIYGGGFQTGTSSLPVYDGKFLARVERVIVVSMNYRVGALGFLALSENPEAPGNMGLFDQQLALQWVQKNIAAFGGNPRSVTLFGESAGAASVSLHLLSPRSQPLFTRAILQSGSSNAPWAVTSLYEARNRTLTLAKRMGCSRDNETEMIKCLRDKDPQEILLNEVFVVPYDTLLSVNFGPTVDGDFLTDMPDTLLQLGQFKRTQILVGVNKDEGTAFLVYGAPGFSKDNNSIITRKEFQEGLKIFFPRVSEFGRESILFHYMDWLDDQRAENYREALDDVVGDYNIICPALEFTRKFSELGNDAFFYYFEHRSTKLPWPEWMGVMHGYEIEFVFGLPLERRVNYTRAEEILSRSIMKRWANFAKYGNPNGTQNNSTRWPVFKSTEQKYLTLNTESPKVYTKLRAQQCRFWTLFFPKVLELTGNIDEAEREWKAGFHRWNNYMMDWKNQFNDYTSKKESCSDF
Method in brief: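 Equine serum BChE preincubated with test samples in 0.1 M sodium phosphate buffer pH 8 for 15 min at 25 °C. DTNB added, then S-butyrylthiocholine chloride (14 mM stock). Colored product read at 412 nm 30 min after reaction start. Final DMSO 1%; triplicates; blank-corrected absorbance; % inhibition versus control; IC50 from five concentrations.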

[4] = molecular target: Acetylcholinesterase (Electrophorus electricus, UniProt O42275); assay: Inhibition of electric eel AChE using acetylthiocholine iodide as substrate preincubated for 15 mins followed by substrate addition measured after 30 mins by Ellman's microplate assay
Sequence of Acetylcholinesterase (O42275 whole entry): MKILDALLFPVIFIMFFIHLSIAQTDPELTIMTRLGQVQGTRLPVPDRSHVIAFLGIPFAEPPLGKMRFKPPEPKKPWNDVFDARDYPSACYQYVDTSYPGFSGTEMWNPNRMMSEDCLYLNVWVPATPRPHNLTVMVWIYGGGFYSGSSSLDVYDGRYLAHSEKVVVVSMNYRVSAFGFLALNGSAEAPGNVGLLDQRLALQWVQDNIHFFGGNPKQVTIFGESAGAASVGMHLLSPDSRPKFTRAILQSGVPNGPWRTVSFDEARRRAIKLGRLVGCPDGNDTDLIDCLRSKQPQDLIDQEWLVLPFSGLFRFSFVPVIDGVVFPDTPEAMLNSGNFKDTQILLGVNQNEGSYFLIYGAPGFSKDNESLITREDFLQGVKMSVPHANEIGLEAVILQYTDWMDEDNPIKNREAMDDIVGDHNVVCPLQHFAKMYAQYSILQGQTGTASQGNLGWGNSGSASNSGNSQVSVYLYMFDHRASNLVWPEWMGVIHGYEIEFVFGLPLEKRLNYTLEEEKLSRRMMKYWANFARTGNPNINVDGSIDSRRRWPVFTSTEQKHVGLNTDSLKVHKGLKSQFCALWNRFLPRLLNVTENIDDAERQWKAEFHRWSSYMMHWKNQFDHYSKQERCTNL

SMILES | Ratio IC50 [1] | Ratio IC50 [2] | IC50 [3] [µM] | IC50 [4] [µM]
S=C1NC2=C(CN(CCN3CCOCC3)C/C2=C\c2ccc(Cl)cc2Cl)C(c2ccc(Cl)cc2Cl)N1 (stereo unspecified) | 1.47 | 0.68 | 5.87 | 8.67
CCN1CC2=C(NC(=S)NC2c2ccc(Cl)cc2Cl)/C(=C/c2ccc(Cl)cc2Cl)C1 (stereo unspecified) | 2.42 | 0.41 | 3.61 | 8.75
CCN1CC2=C(NC(=S)NC2c2cccc([N+](=O)[O-])c2)/C(=C/c2cccc([N+](=O)[O-])c2)C1 (stereo unspecified) | 1.54 | 0.65 | 5.11 | 7.88
COc1ccccc1/C=C1\CN(CCN2CCOCC2)CC2=C1NC(=S)NC2c1ccccc1OC (stereo unspecified) | 1.42 | 0.71 | 5.93 | 8.39
Cc1ccc(/C=C2\CN(CCN3CCOCC3)CC3=C2NC(=S)NC3c2ccc(C)cc2)cc1 (stereo unspecified) | 2 | 0.5 | 3.58 | 7.16
CCN1CC2=C(NC(=S)NC2c2ccccc2C)/C(=C/c2ccccc2C)C1 (stereo unspecified) | 1.57 | 0.64 | 3.93 | 6.17
S=C1NC2=C(CN(CCN3CCOCC3)C/C2=C\c2ccc(Cl)cc2)C(c2ccc(Cl)cc2)N1 (stereo unspecified) | 1.28 | 0.78 | 4.28 | 5.49
Fc1ccc(/C=C2\CN(CCN3CCOCC3)CC3=C2NC(=S)NC3c2ccc(F)cc2)cc1 (stereo unspecified) | 1.97 | 0.51 | 3.41 | 6.72
S=C1NC2=C(CN(CCN3CCOCC3)C/C2=C\c2ccccc2Cl)C(c2ccccc2Cl)N1 (stereo unspecified) | 2.77 | 0.36 | 2.44 | 6.75
CCN1CC2=C(NC(=S)NC2c2ccccc2Cl)/C(=C/c2ccccc2Cl)C1 (stereo unspecified) | 2.3 | 0.43 | 3.57 | 8.22
Fc1ccccc1/C=C1\CN(CCN2CCOCC2)CC2=C1NC(=S)NC2c1ccccc1F (stereo unspecified) | 3.14 | 0.32 | 2.97 | 9.32
Cc1ccccc1/C=C1\CN(CCN2CCOCC2)CC2=C1NC(=S)NC2c1ccccc1C (stereo unspecified) | 4.31 | 0.23 | 1.89 | 8.15
CCN1CC2=C(NC(=S)NC2c2ccc(C)cc2)/C(=C/c2ccc(C)cc2)C1 (stereo unspecified) | 1.06 | 0.94 | 4.73 | 5.02
CCN1CC2=C(NC(=S)NC2c2ccc(Cl)cc2)/C(=C/c2ccc(Cl)cc2)C1 (stereo unspecified) | 0.22 | 4.56 | 5.88 | 1.29
CCN1CC2=C(NC(=S)NC2c2ccccc2F)/C(=C/c2ccccc2F)C1 (stereo unspecified) | 1.24 | 0.81 | 4.48 | 5.54
CCN1CC2=C(NC(=S)NC2c2ccc(F)cc2)/C(=C/c2ccc(F)cc2)C1 (stereo unspecified) | 0.36 | 2.76 | 5.98 | 2.07
CCN1CC2=C(NC(=S)NC2c2ccccc2)/C(=C/c2ccccc2)C1 (stereo unspecified) | 0.22 | 4.56 | 4.2 | 0.92
CCN1CC2=C(NC(=S)NC2c2ccccc2OC)/C(=C/c2ccccc2OC)C1 (stereo unspecified) | 0.61 | 1.65 | 8.13 | 4.92
S=C1NC2=C(CN(CCN3CCOCC3)C/C2=C\c2ccccc2)C(c2ccccc2)N1 (stereo unspecified) | 1.39 | 0.72 | 3.23 | 4.49
